The values below come from ChEMBL document CHEMBL1275426, “Apoptosis induced by aminoglycosides in LLC-PK1 Cells: comparative study of neomycin, gentamicin, amikacin, and isepamicin using electroporation” (Antimicrob Agents Chemother, 2008).

The test system of data set [1] is LLC-PK1. In words: Induction of apoptosis in pig LLC-PK1 cells at 0.192 to 0.384 mM after 24 hrs electoporated in presence of compound. Type of data set: functional, cell-based. Particulars: Sus scrofa. The method, boiled down:
(§1)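 LLC-PK1 cells were electroporated with or without aminoglycoside at increasing concentrations, up to 0.384 mM, present during the pulse. Cells were then returned to aminoglycoside-free medium. Apoptotic nuclei were enumerated 24 h later. Values are mean ± SD, n = 3, by two-tailed ANOVA against controls.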

The test system of data set [2] is LLC-PK1. Kind of data set: Induction of apoptosis in pig LLC-PK1 cells assessed as caspase 3 activity at 2 mM after 1 day […]. Type of data set: functional, cell-based. Particulars: Sus scrofa. The method, boiled down:
(§2)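 Renal LLC-PK1 cells were incubated up to 3 days with 2 mM drug in continuous exposure. Caspase 3 activity was measured with the fluorogenic substrate N-acetyl-Asp-Glu-Val-Asp-7-amido-4-methylcoumarin and expressed as % of matched untreated controls. The positive control was camptothecin at 14.3 μM. Values are mean ± SD, n = 3, by two-tailed ANOVA against matched controls.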

Data set [3] has as its system LLC-PK1. In words: Induction of apoptosis in pig LLC-PK1 cells at 2 mM by DAPI staining. Format: functional, cell-based. The settings on record: Sus scrofa, TDE = time-dependent effect. Put shortly:
(§3)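 LLC-PK1 cells were incubated without drug or with 2 mM or 6 mM aminoglycoside for up to 3 days. Nuclei were stained with DAPI, and the percentage of apoptotic nuclei was counted by microscopy. Camptothecin at 14.3 μM served as positive control. Values are mean ± SD, n = 3, by two-tailed ANOVA against matched controls.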

Data set [4] relates to LLC-PK1. Kind of data set: Induction of apoptosis in pig LLC-PK1 cells assessed as caspase 3 activity at 2 mM after 2 days […]. Format: functional, cell-based. The settings on record: Sus scrofa. Put shortly:
as §2

Data set [5] concerns LLC-PK1. Kind of data set: Induction of apoptosis in pig LLC-PK1 cells at 0.1mM after 24 hrs electoporated in presence of compound. Particulars: Sus scrofa. Type of data set: functional, cell-based. Put shortly: as §1
Data set [6] relates to LLC-PK1. Kind of data set: Induction of apoptosis in pig LLC-PK1 cells measured at 0 to 3 mM after 2 days by DAPI staining. Type of data set: functional, cell-based. The settings on record: Sus scrofa. The method, boiled down: (§4)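 LLC-PK1 cells were incubated for 48 h over a concentration series: 0 to 3 mM, or 3 to 9 mM. Apoptotic nuclei were scored as a percentage by DAPI staining under the microscope. Values are mean ± SD, n = 3, by two-tailed ANOVA against drug-free cells.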

Data set [7] has as its system LLC-PK1. Kind of data set: Induction of apoptosis in pig LLC-PK1 cells at 0.064 mM after 24 hrs electoporated in presence of compound. Type of data set: functional, cell-based. Particulars: Sus scrofa. Put shortly: as §1
For the next data set, the system named is Homo sapiens. In words: Drug uptake in human at 15 mg/kg. The settings on record: in vivo. Type of data set: ADME, organism-based. Set-up: dose 15 mg/kg.
Data set [8] relates to LLC-PK1. In words: Induction of apoptosis in pig LLC-PK1 cells at 6 mM after 1 day by DAPI staining. Type of data set: functional, cell-based. Particulars: Sus scrofa. Put shortly:
as §3

The subject of data set [9] is LLC-PK1. Kind of data set: Induction of apoptosis in pig LLC-PK1 cells at 6 mM after 3 days by DAPI staining. Particulars: Sus scrofa. Type of data set: functional, cell-based. The method, boiled down: as §3
Data set [10] concerns LLC-PK1. In words: Induction of apoptosis in pig LLC-PK1 cells at 6 mM after 2 days by DAPI staining. Format: functional, cell-based. The settings on record: Sus scrofa. The method, boiled down: as §3
Data set [11] concerns LLC-PK1. Kind of data set: Induction of apoptosis in pig LLC-PK1 cells upto 9 mM after 2 days by DAPI staining. Type of data set: functional, cell-based. Particulars: Sus scrofa. The method, boiled down:
as §4

The subject of data set [12] is LLC-PK1. In words: Induction of necrosis in pig LLC-PK1 cells assessed as lactate dehydrogenase release. Type of data set: functional, cell-based. The settings on record: Sus scrofa.

The source made the active and inactive calls. The calls are words filed in the database; no cut-off is given here.

On to `CN[C@@H]1[C@@H](O)[C@@H](O[C@@H]2[C@@H](O)[C@H](O[C@H]3O[C@H](CN)[C@@H](O)[C@H](O)[C@H]3O)[C@@H](N)C[C@H]2NC(=O)[C@@H](O)CN)OC[C@]1(C)O`, for which, in the data set on LLC-PK1 [1], the outcome was Active.
As for GENTAMICIN [listing 1 of 2 here], the result in the data set with LLC-PK1 [2], in the data set on LLC-PK1 [4] and in the data set on LLC-PK1 [5] was Active. Further, the Activity entry in the data set on LLC-PK1 [3] is “tde”; in the data set with LLC-PK1 [6] it was “Dose-dependent effect”.
For the compound `NC[C@@H]1O[C@H](O[C@H]2[C@@H](O)[C@H](O[C@@H]3[C@@H](O)[C@H](N)C[C@H](N)[C@H]3O[C@H]3O[C@H](CN)[C@@H](O)[C@H](O)[C@H]3N)O[C@@H]2CO)[C@H](N)[C@@H](O)[C@@H]1O`, the outcome in the data set with LLC-PK1 [7] was Active.
With GENTAMICIN [listing 2 of 2 here], the Drug uptake in the data set on Homo sapiens turned out to be 8.56 µmol/kg.
Regarding `NCC[C@H](O)C(=O)N[C@@H]1C[C@H](N)[C@@H](O[C@H]2O[C@H](CN)[C@@H](O)[C@H](O)[C@H]2O)[C@H](O)[C@H]1O[C@H]1O[C@H](CO)[C@@H](O)[C@H](N)[C@H]1O` [AMIKACIN], the result with LLC-PK1 [8], in the data set on LLC-PK1 [10], in the data set on LLC-PK1 [11] and with LLC-PK1 [12] was inactive. Further, the outcome in the data set on LLC-PK1 [9] was Active. This compound also came in with a Drug uptake in the data set with Homo sapiens of 25.6 µmol/kg.
